Laboratory results: ChEMBL document CHEMBL1122273, “5-sulfamoylorthanilic acids, a sulfonamide series with salidiuretic activity” (J Med Chem, 1983)

Legend:
Canis familiaris [1] = assay: sodium excretion collected at 1-24 hr time after oral administration in dog (four animals per dose) dosed at 0.05 mg/kg.; assay type: functional, Canis lupus familiaris
In short: (§1)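 Trained male beagles, four per dose, fasted 24 h with tap water ad libitum. After bladder emptying, given 20 mL/kg tap water by stomach tube, then 4 mL/kg at each hourly catheterization; 2 h control collection, then oral dosing. Urine volume and Na⁺ (flame photometry) reported for 1–6, 7–24 and 1–24 h post-dose periods.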

[2] = Partion coefficient in octanol/H2O system at pH=7; assay type: physicochemical
In short: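 Partition between octanol and Britton-Robinson buffer, measured across pH 0–13; value read at pH 7.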

Canis familiaris [3] = assay: Diuretic activity in the dog (2 animals/dose) at (dose 0.1 mg/Kg), when administered perorally; assay type: functional, Canis lupus familiaris, Urine
In short: (§2)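 Trained male beagles, fasted 24 h with tap water ad libitum. Bladder emptied by catheter, then 20 mL/kg tap water by stomach tube, with 4 mL/kg water at each hourly catheterization up to 8 h. The first 2 h of urine served as control. Oral dosing came after the second catheterization, and 1–6 h urine was pooled. Na⁺ and K⁺ were measured by flame photometry, Cl⁻ argentometrically, in mequiv/kg.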

Canis familiaris [4] = assay: Saluretic activity in the dog measured as concentration of Na+ in urinary excretion (2 animals/dose) at (dose 0.1 mg/Kg, perorally); assay type: functional, Canis lupus familiaris, Urine
In short: (§3)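 Male beagles trained to rest on a table and to accept stomach tube and catheter. Food withdrawn 24 h before, tap water ad libitum. Bladder emptied by catheter, then 20 mL/kg tap water by stomach tube. Catheterized hourly up to 8 h with 4 mL/kg water orally each time; first 2 h urine served as control. Oral dosing after second catheterization. Pooled 1–6 h urine; Na⁺/K⁺ by flame photometry, Cl⁻ argentometrically.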

Rattus norvegicus [5] = species on record: Rattus norvegicus; assay: Saluretic activity in the rat measured as concentration of K+ in urine; assay type: functional
In short: (§4)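 Rats deprived of food 24 h, water ad libitum, dosed 50 mg/kg by stomach tube as suspension in 2% starch, no extra water load. Groups of three in diuresis funnels; urine over first 5 h collected. Na⁺ and K⁺ by flame photometry, Cl⁻ argentometrically; expressed as mequiv/kg.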

Canis familiaris [6] = assay: urinary excretion collected at 1-6 hr time after oral administration in dog (four animals per dose) dosed at 0.05 mg/kg.; assay type: functional, Canis lupus familiaris, Urine
In short: (§5)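 Trained male beagles, four per dose, fasted 24 h with tap water ad libitum. The bladder was emptied by catheter, then 20 mL/kg tap water was given by stomach tube. Dogs were catheterized hourly with 4 mL/kg water orally each time, and the first 2 h served as control. Compound was given orally after the second catheterization. Urine volume and flame-photometric Na⁺ were measured over 1-6, 7-24 and 1-24 h.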

Canis familiaris [7] = assay: Saluretic activity in the dog measured as concentration of K+ in urinary excretion (2 animals/dose) at (dose 1.56 mg/Kg, perorally); assay type: functional, Canis lupus familiaris, Urine
In short: (§6)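 Male beagles trained to the procedures, food withdrawn 24 h before, tap water ad libitum. Bladder emptied by catheter, then 20 mL/kg tap water by stomach tube, plus 4 mL/kg orally at each hourly catheterization up to 8 h. The first 2 h of urine served as control. Compound given orally after the second catheterization. Urine from 1–6 h post-dose pooled; Na⁺ and K⁺ by flame photometry, Cl⁻ argentometrically, in mequiv/kg.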

[8] = Solubility of compound in water was determined; assay type: physicochemical; details: buffer
[9] = It is the ratio, measured as saluretic activity in the dog as concentration of Na+ in urinary excretion (dose 0.1 mg/Kg, perorally) to that of K; assay type: functional, Urine; in short: as §2
[10] = Dissociation constant, pK2 was determined using sodium salt
Canis familiaris [11] = assay: Urinary excretion collected at 1-6 hr time after oral administration in dog (four animals per dose) dosed at 0.39 mg/kg.; assay type: functional, Canis lupus familiaris, Urine; in short: as §1
Canis familiaris [12] = assay: Diuretic activity in the dog (2 animals/dose) at (dose 0.4 mg/Kg), when administered perorally; assay type: functional, Canis lupus familiaris, Urine; in short: as §2
[13] = It is the ratio, measured as saluretic activity in the dog as concentration of Cl- in urinary excretion (dose 0.1 mg/Kg, perorally) to that of (Na+)+(K+); assay type: functional, Urine; in short: as §2
Canis familiaris [14] = assay: Diuretic activity in the dog (2 animals/dose) at (dose 1.56 mg/Kg), when administered perorally; assay type: functional, Canis lupus familiaris, Urine; in short: as §2
Rattus norvegicus [15] = species on record: Rattus norvegicus; assay: Diuretic activity in the rats, determined by a modified Lipschitz test; assay type: functional, Urine
In short: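 Modified Lipschitz test: rats deprived of water 24 h, grouped in threes of similar weight in diuresis funnels. Oral dose of 50 mg/kg, suspended in 2% starch solution, by stomach tube.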

Canis familiaris [16] = assay: Saluretic activity in the dog measured as concentration of K+ in urinary excretion (2 animals/dose) at (dose 0.1 mg/Kg, perorally); assay type: functional, Canis lupus familiaris, Urine; in short: as §6
[17] = Dissociation constant, pK1 was determined using sodium salt
Rattus norvegicus [18] = species on record: Rattus norvegicus; assay: Saluretic activity in the rat measured as concentration of Na+ in urine; assay type: functional; in short: as §4
[19] = It is the ratio, measured as saluretic activity in the dog as concentration of Na+ in urinary excretion (dose 0.4 mg/Kg, perorally) to that of K; assay type: functional, Urine; in short: as §2
Canis familiaris [20] = assay: Saluretic activity in the dog measured as concentration of Cl - in urinary excretion (2 animals/dose) at (dose 0.1 mg/Kg, perorally); assay type: functional, Canis lupus familiaris, Urine; in short: as §6
Canis familiaris [21] = assay: Saluretic activity in the dog measured as concentration of K+ in urinary excretion (2 animals/dose) at (dose 0.4 mg/Kg, perorally); assay type: functional, Canis lupus familiaris, Urine; in short: as §6
Canis familiaris [22] = assay: Saluretic activity in the dog measured as concentration of Cl - in urinary excretion (2 animals/dose) at (dose 0.4 mg/Kg, perorally); assay type: functional, Canis lupus familiaris, Urine; in short: as §6
Canis familiaris [23] = assay: sodium excretion collected at 1-6 h time after oral administration in dog (four animals per dose) dosed at 0.05 mg/kg.; assay type: functional, Canis lupus familiaris; in short: as §1
Canis familiaris [24] = assay: Saluretic activity in the dog measured as concentration of Na+ in urinary excretion (2 animals/dose) at (dose 1.56 mg/Kg, perorally); assay type: functional, Canis lupus familiaris, Urine; in short: as §3
Canis familiaris [25] = assay: Saluretic activity in the dog measured as concentration of Cl - in urinary excretion (2 animals/dose) at (dose 1.56 mg/Kg, perorally); assay type: functional, Canis lupus familiaris, Urine; in short: as §6
Rattus norvegicus [26] = species on record: Rattus norvegicus; assay: Saluretic activity in the rat measured as concentration of chloride in urine; assay type: functional; in short: as §4
Canis familiaris [27] = assay: sodium excretion collected at 7-24h time after oral administration in dog (four animals per dose) dosed at 0.05 mg/kg.; assay type: functional, Canis lupus familiaris; in short: as §5
Canis familiaris [28] = assay: Urinary excretion collected at 1-24 hr time after oral administration in dog (four animals per dose) at dose 6.25 mg/kg.; assay type: functional, Canis lupus familiaris, Urine; in short: as §1
Canis familiaris [29] = assay: Diuretic activity in the dog (2 animals/dose) at (dose 12.5 mg/Kg), when administered perorally; assay type: functional, Canis lupus familiaris, Urine; in short: as §2
Canis familiaris [30] = assay: sodium excretion collected at 1-6 hr time after oral administration in dog (four animals per dose) at dose 6.25 mg/kg.; assay type: functional, Canis lupus familiaris; in short: as §1
Canis familiaris [31] = assay: Urinary excretion collected at 1-6 hr time after oral administration in dog (four animals per dose) at dose 6.25 mg/kg.; assay type: functional, Canis lupus familiaris, Urine; in short: as §1
Canis familiaris [32] = assay: sodium excretion collected at 1-24 hr time after oral administration in dog (four animals per dose) at dose 0.39 mg/kg.; assay type: functional, Canis lupus familiaris; in short: as §1
Rattus norvegicus [33] = species on record: Rattus norvegicus; assay: Effect on Urine flow in rats in comparison to furosemide activity
Rattus norvegicus [34] = species on record: Rattus norvegicus; assay: Effect on inulin U/P ratio in rats in comparison to furosemide activity

Structure (SMILES) | Partition coefficient [2] | Diuretic activity (Canis familiaris [3]) [ml kg-1 6hr-1] | Saluretic activity (Canis familiaris [4]) [m equiv 6hr-1 kg-1] | Saluretic activity (Rattus norvegicus [5]) [m equiv 5hr-1 kg-1] | Solubility [8] [%] | Ratio [9] | pKa [10] | Diuretic activity (Canis familiaris [12]) [ml kg-1 6hr-1] | Ratio [13] | Diuretic activity (Canis familiaris [14]) [ml kg-1 6hr-1] | Diuretic activity (Rattus norvegicus [15]) [mL/kg] | Saluretic activity (Canis familiaris [16]) [m equiv 6hr-1 kg-1] | pKa [17] | Saluretic activity (Rattus norvegicus [18]) [m equiv 5hr-1 kg-1] | Ratio [19] | Saldiuretic activity (Canis familiaris [20]) [m equiv 6hr-1 kg-1] | Saluretic activity (Canis familiaris [21]) [m equiv 6hr-1 kg-1] | Saldiuretic activity (Canis familiaris [22]) [m equiv 6hr-1 kg-1] | Saluretic activity (Canis familiaris [24]) [m equiv 6hr-1 kg-1] | Saldiuretic activity (Canis familiaris [25]) [m equiv 6hr-1 kg-1] | also measured
CN(c1ccccc1)c1cc(NCc2ccco2)c(S(=O)(=O)[O-])cc1S(N)(=O)=O.[Na+] | 0.28 | 54.3 | 3.08 | 2.4 | 4 | 4.3 | 10.5 | 75.3 | 1.1 | 69.4 | 4.6 | 0.72 | 1 | 8.2 | 4.1 | 3.99 | 1.28 | 6.34 | 5.74 | 6.79 | Na+ excretion (Canis familiaris [1]): 1.51 mequiv kg-1; Urinary excretion (Canis familiaris [6]): 40.5 mL/kg; Saldiuretic activity (Canis familiaris [7]): 1.17 m equiv 6hr-1 kg-1; Urinary excretion (Canis familiaris [11]): 75.3 mL/kg; Na+ excretion (Canis familiaris [23]): 1.29 mequiv kg-1; Saluretic activity (Rattus norvegicus [26]): 9.4 m equiv 5hr-1 kg-1; Na+ excretion (Canis familiaris [27]): 0.22 mequiv kg-1
NS(=O)(=O)c1cc(S(=O)(=O)[O-])c(NCc2ccco2)cc1Oc1ccccc1.[Na+] | 0.12 | 30 | 1.19 | 2.1 | 20 | 1.2 | 10.2 | 36.4 | 0.8 | 71.4 | 4.1 | 0.15 | 0.5 | 7 | 3.5 | 0.27 | 0.34 | 1.65 | 4.89 | 5.47 | Urinary excretion (Canis familiaris [28]): 111.1 mL/kg; Diuretic activity (Canis familiaris [29]): 74.3 ml kg-1 6hr-1; Saluretic activity (Canis familiaris [7]): 1 m equiv 6hr-1 kg-1; Na+ excretion (Canis familiaris [30]): 6.52 mequiv kg-1; Urinary excretion (Canis familiaris [31]): 75.4 mL/kg; Na+ excretion (Canis familiaris [32]): 2.04 mequiv/kg; Volume (Rattus norvegicus [33]): 0.909 mL/min/kg; Ratio (Rattus norvegicus [34]): 7.66; Saluretic activity (Rattus norvegicus [26]): 9.6 m equiv 5hr-1 kg-1
